{
  "source": "ChEMBL document CHEMBL4359883",
  "about": "“4(1H)-quinolone derivatives overcome acquired resistance to anti-microtubule agents by targeting the colchicine site of β-tubulin” (Eur J Med Chem, 2019)",
  "key": {"HT-29": {"test_system": "HT-29", "experiment": "Antiproliferative activity against human HT-29 cells assessed as reduction in cell viability after 72 hrs by MTS assay", "type": "functional, cell-based", "conditions": "HT-29, 72 h", "outline": "(§1)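 Cells plated at 2000/well, cultured overnight, then exposed to a range of compound concentrations for 72 h. MTS reagent added for 1–4 h at 37 °C and absorbance read at 490 nm. Cultured in RPMI 1640 or DMEM with 10% heat-inactivated FBS under 5% CO2. Data are the mean of three determinations.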"}, "COLO 205": {"test_system": "COLO 205", "experiment": "Antiproliferative activity against human COLO205 cells assessed as reduction in cell viability after 72 hrs by MTS assay", "type": "functional, cell-based", "conditions": "COLO 205, 72 h", "outline": "as §1"}, "SW-620": {"test_system": "SW-620", "experiment": "Antiproliferative activity against human SW620 cells assessed as reduction in cell viability after 72 hrs by MTS assay", "type": "functional, cell-based", "conditions": "SW-620, 72 h", "outline": "as §1"}, "DU-145": {"test_system": "DU-145", "experiment": "Antiproliferative activity against human DU145 cells assessed as reduction in cell viability after 72 hrs by MTS assay", "type": "functional, cell-based", "conditions": "DU-145, 72 h", "outline": "as §1"}, "PC-3": {"test_system": "PC-3", "experiment": "Antiproliferative activity against human PC3 cells assessed as reduction in cell viability after 72 hrs by MTS assay", "type": "functional, cell-based", "conditions": "PC-3, 72 h", "outline": "as §1"}, "MOLT-4": {"test_system": "MOLT-4", "experiment": "Antiproliferative activity against human MOLT4 cells assessed as reduction in cell viability after 72 hrs by MTS assay", "type": "functional, cell-based", "conditions": "MOLT-4, 72 h", "outline": "as §1"}, "NCI-H1975 [1]": {"test_system": "NCI-H1975", "experiment": "Antitumour activity against human NCI-H1975 cells xenografted in Balb/c mouse assessed as reduction in tumour size at 4 mg/kg, ip administered 3 times per week and measured on day 25 (reference value: 1749 +/- 234.5 mm3)", "type": "functional"}, "CL1-0 [2]": {"test_system": "CL1-0", "experiment": "Induction of apoptosis in human CL1-0 cells assessed as PARP cleavage at 20 nM by immunoblotting analysis", "type": "functional, cell-based", "conditions": "TDE = time-dependent effect"}, "NCI-H1975 [3]": {"test_system": "NCI-H1975", "experiment": "Induction of apoptosis in human NCI-H1975 cells assessed as cleaved caspase 9 after 24 hrs by immunoblotting analysis", "type": "functional, cell-based"}, "CL1-0 [4]": {"test_system": "CL1-0", "experiment": "Induction of apoptosis in human CL1-0 cells assessed as caspase 8 activation at 20 to 40 nM after 24 hrs by immunoblotting analysis", "type": "functional, cell-based"}, "NCI-H1975 [5]": {"test_system": "NCI-H1975", "experiment": "Cell cycle arrest in human NCI-H1975 cells assessed as increase in cell population at G2/M phase after 24 hrs by propidium iodide-staining based flow cytometry", "type": "functional", "outline": "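Cells treated for 24 h, then trypsinized and fixed overnight in ice-cold 70% ethanol. Stained for 30 min with propidium iodide (10 µg/mL) plus RNase (20 µg/mL), and DNA content measured by flow cytometry. Mean ± SD.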"}, "NCI-H1975 [6]": {"test_system": "NCI-H1975", "experiment": "Induction of morphological changes in human NCI-H1975 cells assessed as disruption of mitotic spindle arrangement at 40 nM after 6 hrs by DAPI staining based DAPI staining based confocal microscopic analysis", "type": "functional, cell-based", "outline": "(§2)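 Cells exposed for 6 h, fixed in 3.7% paraformaldehyde, permeabilized with 0.1% Triton X-100. Stained with anti-α-tubulin (1:1000) overnight at 4 °C, FITC secondary 1 h at 37 °C, nuclei counterstained with DAPI. Imaged by confocal laser scanning microscopy.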"}, "Tubulin (Homo sapiens) [7]": {"molecular_target": "T1, Tubulin (Homo sapiens) (UniProt P68371+Q9H4B7+P0DPH7+P68366+Q13509+Q71U36+P04350+Q3ZCM7+P07437+P68363+Q9BQE3+Q6PEY2+Q13885+Q9BVA1+Q9BUF5)", "experiment": "Induction of microtubule depolymerization in human NCI-H1975 cells at 40 nM after 6 hrs by DAPI staining based DAPI staining based confocal microscopic analysis", "type": "cell-based", "outline": "as §2"}, "[8]": {"molecular_target": "Tubulin beta (Homo sapiens) (UniProt P68371+Q9H4B7+Q13509+P04350+Q3ZCM7+P07437+Q13885+Q9BVA1+Q9BUF5+A6NNZ2)", "experiment": "Binding affinity to beta tubulin in human NCI-H1975 cells incubated for overnight by immunoblotting based pull down assay", "type": "cell-based", "outline": "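H1975 lysate in RIPA buffer with protease inhibitors incubated overnight at 4 °C with compound-conjugated magnetic beads or control beads. Beads washed five times with PBS, and bound proteins detected by SDS-PAGE immunoblotting with ECL.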"}, "NCI-H1975 [9]": {"test_system": "NCI-H1975", "experiment": "Induction of apoptosis in human NCI-H1975 cells assessed as PARP cleavage at 25 to 50 nM after 24 hrs by immunoblotting analysis", "type": "functional, cell-based"}, "NCI-H1975 [10]": {"test_system": "NCI-H1975", "experiment": "Induction of apoptosis in human NCI-H1975 cells assessed as increase in p-HH3 expression at 25 to 50 nM after 24 hrs by immunoblotting analysis", "type": "functional, cell-based"}, "Tubulin (Homo sapiens) [11]": {"molecular_target": "T1, Tubulin (Homo sapiens)", "experiment": "Inhibition of microtubule polymerization in human NCI-H1975 cells at 25 nM after 6 hr followed by DAPI staining based confocal microscopic analysis", "type": "cell-based", "outline": "as §2"}, "NCI-H1975 [12]": {"test_system": "NCI-H1975", "experiment": "Antitumour activity against human NCI-H1975 cells xenografted in Balb/c mouse assessed as tumour size at 4 mg/kg, ip administered three times per week and measured on day 21 (reference value: 2153 +/- 126.3 mm3)", "type": "functional", "outline": "(§3)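 H1975 tumours grown in the right flank of 6-week-old BALB/c nude mice. DMSO vehicle or 4 or 8 mg/kg compound in DMSO given ip three times weekly. Tumour volume calculated as 0.5W²L before each dose and compared on day 21.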"}, "NCI-H1975 [13]": {"test_system": "NCI-H1975", "experiment": "Antitumour activity against human NCI-H1975 cells xenografted in Balb/c mouse assessed as tumour size at 8 mg/kg, ip administered three times per week and measured on day 21 (reference value: 2153 +/- 126.3 mm3)", "type": "functional", "outline": "as §3"}, "MDA-MB-231": {"test_system": "MDA-MB-231", "experiment": "Antitumour activity against human MDA-MB-231 cells xenografted in Balb/c mouse assessed as […] at 8 mg/kg, ip administered three times per week and measured on day 35 (reference value: 218 +/- 20.9 mm3)", "type": "functional", "outline": "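MDA-MB-231 tumours established in the right flank of 6-week-old BALB/c nude mice. Compound dissolved in DMSO was given ip three times weekly, with a DMSO vehicle group. Tumour volume calculated as 0.5W²L, measured before each dose and compared on day 35.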"}, "[14]": {"experiment": "Toxicity in Balb/c mouse xenografted with human KBtax cells assessed as serum BUN level at 8 mg/kg, ip administered 3 times per week and measured after 21 days (reference value: 17.8 +/-1.1 mg/dl)", "type": "organism-based", "conditions": "in vivo, 504 h"}, "[15]": {"molecular_target": "ATP-dependent translocase ABCB1 (Homo sapiens, UniProt P08183)", "sequence (P08183 whole entry)": "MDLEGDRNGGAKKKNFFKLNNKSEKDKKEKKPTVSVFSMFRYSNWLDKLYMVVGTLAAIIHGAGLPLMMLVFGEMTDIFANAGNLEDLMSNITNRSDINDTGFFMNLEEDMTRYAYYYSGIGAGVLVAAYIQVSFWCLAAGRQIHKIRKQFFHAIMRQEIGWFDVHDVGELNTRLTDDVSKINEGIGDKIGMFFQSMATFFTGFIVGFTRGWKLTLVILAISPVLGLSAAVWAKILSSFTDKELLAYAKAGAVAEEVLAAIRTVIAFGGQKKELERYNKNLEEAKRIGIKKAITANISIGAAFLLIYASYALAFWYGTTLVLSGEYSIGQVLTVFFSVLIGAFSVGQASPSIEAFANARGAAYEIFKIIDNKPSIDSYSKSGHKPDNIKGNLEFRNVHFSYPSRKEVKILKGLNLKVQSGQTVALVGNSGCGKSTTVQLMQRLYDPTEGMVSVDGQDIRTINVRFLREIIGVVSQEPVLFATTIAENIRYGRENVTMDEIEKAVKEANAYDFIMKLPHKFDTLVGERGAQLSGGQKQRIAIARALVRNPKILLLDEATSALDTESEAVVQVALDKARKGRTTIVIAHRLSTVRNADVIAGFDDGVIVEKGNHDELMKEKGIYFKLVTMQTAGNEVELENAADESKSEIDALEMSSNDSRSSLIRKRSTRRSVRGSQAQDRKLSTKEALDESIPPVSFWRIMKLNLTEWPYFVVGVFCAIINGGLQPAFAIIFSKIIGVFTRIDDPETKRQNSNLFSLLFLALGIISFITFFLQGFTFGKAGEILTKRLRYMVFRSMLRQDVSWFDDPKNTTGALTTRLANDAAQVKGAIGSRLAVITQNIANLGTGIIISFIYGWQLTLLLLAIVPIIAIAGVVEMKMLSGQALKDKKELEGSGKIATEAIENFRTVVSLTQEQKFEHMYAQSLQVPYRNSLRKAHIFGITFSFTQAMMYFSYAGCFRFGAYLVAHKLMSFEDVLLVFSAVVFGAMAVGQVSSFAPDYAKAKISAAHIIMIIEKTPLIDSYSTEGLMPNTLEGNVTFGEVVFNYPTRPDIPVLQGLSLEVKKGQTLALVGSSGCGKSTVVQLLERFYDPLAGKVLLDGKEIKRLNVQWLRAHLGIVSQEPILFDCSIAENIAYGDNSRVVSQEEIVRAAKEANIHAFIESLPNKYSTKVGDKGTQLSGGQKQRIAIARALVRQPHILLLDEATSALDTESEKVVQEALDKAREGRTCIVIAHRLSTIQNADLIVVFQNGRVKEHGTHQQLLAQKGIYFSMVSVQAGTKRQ", "experiment": "Inhibition of P-gp efflux in human KBtax cells at 30 to 120 nM after 1 hr by flow cytometry", "type": "cell-based", "outline": "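KBtax cells (2.5×10^5 per test) loaded with rhodamine in cold medium on ice for 1 h. Then resuspended in 37 °C medium with compound and held 1 h at 37 °C for efflux. Retained fluorescence measured by flow cytometry; verapamil used as P-gp inhibitor reference.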"}, "Homo sapiens [16]": {"species": "Homo sapiens", "experiment": "Induction of apoptosis in human KBtax cells assessed as PARP cleavage at 30 to 60 nM after 24 hrs by immunoblotting analysis", "type": "functional, cell-based"}, "Homo sapiens [17]": {"species": "Homo sapiens", "experiment": "Induction of mitotic arrest in human KBtax cells assessed as increase in cyclin-B1 expression at 30 to 60 nM after 24 hrs by immunoblotting analysis", "type": "functional, cell-based"}, "Tubulin (Homo sapiens) [18]": {"molecular_target": "T1, Tubulin (Homo sapiens)", "experiment": "Inhibition of microtubule polymerization in human KBtax cells at 30 nM after 6 hrs by DAPI staining based scanning confocal microscopic analysis", "type": "cell-based", "outline": "as §2"}},
  "note": "Activity calls are given as the source filed them. No cut-off for these calls is given here.",
  "data": [
    {"smiles": "CCOC(=O)c1ccc2nc(-c3ccccc3)cc(O)c2c1", "values": [
      {"measurement": "IC50", "setting": "HT-29", "value": 48, "unit": "nM"},
      {"measurement": "IC50", "setting": "COLO 205", "value": 57, "unit": "nM"},
      {"measurement": "IC50", "setting": "SW-620", "value": 35, "unit": "nM"},
      {"measurement": "IC50", "setting": "DU-145", "value": 47, "unit": "nM"},
      {"measurement": "IC50", "setting": "PC-3", "value": 45, "unit": "nM"},
      {"measurement": "IC50", "setting": "MOLT-4", "value": 38, "unit": "nM"},
      {"measurement": "Activity", "setting": "NCI-H1975 [1]", "value": 871.3, "unit": "mm3"},
      {"measurement": "Activity", "setting": "CL1-0 [2]", "value": "Tde"},
      {"measurement": "Activity", "setting": "NCI-H1975 [3]", "value": "Dose-dependent effect"},
      {"measurement": "Activity", "setting": "CL1-0 [4]", "value": "inactive"},
      {"measurement": "Activity", "setting": "NCI-H1975 [5]", "value": "Dose-dependent effect"},
      {"measurement": "Activity", "setting": "NCI-H1975 [6]", "value": "Active"},
      {"measurement": "Activity", "setting": "Tubulin (Homo sapiens) [7]", "value": "Active"},
      {"measurement": "Activity", "setting": "[8]", "value": "Active"}
    ]},
    {"smiles": "CCOC(=O)c1ccc2[nH]c(-c3cccc(F)c3)cc(=O)c2c1", "values": [
      {"measurement": "Activity", "setting": "NCI-H1975 [9]", "value": "Active"},
      {"measurement": "Activity", "setting": "NCI-H1975 [10]", "value": "Active"},
      {"measurement": "inhibition", "setting": "Tubulin (Homo sapiens) [11]", "value": "Active"},
      {"measurement": "Activity", "setting": "NCI-H1975 [12]", "value": 1333, "unit": "mm3"},
      {"measurement": "Activity", "setting": "NCI-H1975 [13]", "value": 972.5, "unit": "mm3"},
      {"measurement": "Activity", "setting": "MDA-MB-231", "value": 73.6, "unit": "mm3"},
      {"measurement": "Activity", "setting": "[14]", "value": 18.2, "unit": "mg/dL"},
      {"measurement": "inhibition (INH)", "setting": "[15]", "value": "Not Active"},
      {"measurement": "Activity", "setting": "Homo sapiens [16]", "value": "Active"},
      {"measurement": "Activity", "setting": "Homo sapiens [17]", "value": "Active"},
      {"measurement": "inhibition", "setting": "Tubulin (Homo sapiens) [18]", "value": "Active"}
    ]}
  ]
}
